Drawing on ChEMBL document CHEMBL1136634, “Synthesis and photoreactivity of caged blockers for glutamate transporters” (Bioorg Med Chem Lett, 2003), this text covers half-life, IC50 and T1/2 for five compounds.

Data set [1] can be described thus: Half-life was determined. The format is ADME. Particulars: human.
Data set [2] is described as follows: Glutamate uptake inhibition assay on glutamate transporters (excitatory amino acid transporters EAAT2) stably expressed on MDCK cells before U.V radiation. It is filed as cell-based. The settings on record: Canis lupus familiaris.
Data set [3] is described as follows: Glutamate uptake inhibition assay on glutamate transporters (excitatory amino acid transporters EAAT2) stably expressed on MDCK cells after 10 min U.V irradiation. The format is cell-based. The settings on record: Canis lupus familiaris, light or radiation study. The method in brief:
(§1)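 Before assay, caged compound in PBS(+) (1 mM CaCl2, 1 mM MgCl2, pH 7.4) was held in 1 mm quartz cuvettes in a dark box and irradiated with a 365 nm UV hand lamp at room temperature. Relative specific uptake came from three experiments, and IC50 was derived.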

Data set [4] is described as follows: Glutamate uptake inhibition assay on glutamate transporters (excitatory amino acid transporters EAAT2) stably expressed on MDCK cells after 1 min U.V irradiation. The format is cell-based. Particulars: Canis lupus familiaris, light or radiation study. The essentials:
as §1

The nature of data set [5]: Glutamate uptake inhibition assay on glutamate transporters (excitatory amino acid transporters EAAT2) stably expressed on MDCK cells after 20 min U.V irradiation. The format is cell-based. The settings on record: Canis lupus familiaris, light or radiation study. The method in brief: as §1
Data set [6] in a line: Glutamate uptake inhibition assay on glutamate transporters (excitatory amino acid transporters EAAT2) stably expressed on MDCK cells after 5 min U.V irradiation. The format is cell-based. Particulars: Canis lupus familiaris, light or radiation study. The essentials:
as §1

The nature of data set [7]: Glutamate uptake inhibition assay on EAAT2 stably expressed on MDCK cells. The format is cell-based, Canis lupus familiaris.

By half-life is commonly meant the time in which the quantity being followed falls by half. Low values mean rapid decline, high ones slow decline. The IC50 is the concentration needed to halve the response being measured. A high value points to lower potency. Compound `N[C@H](C(=O)OCc1cc(=O)oc2cc(OCC(=O)O)ccc12)[C@H](OCc1ccccc1)C(=O)O` showed a half-life in data set [1] of 3.7 min. The half-maximal inhibitory concentration (IC50) in data set [2] came out at 124 µM; in data set [3] it was 7 µM; in data set [4], 24 µM; in data set [5] it was 5.6 µM; in data set [6], 8.6 µM.

For `COc1ccc2c(COC(=O)[C@@H](N)[C@H](OCc3ccccc3)C(=O)O)cc(=O)oc2c1`, in data set [1], the half-life is 3.9 min. The compound also returned a 50% inhibitory concentration (IC50) in data set [7] (Canis lupus familiaris, MDCK) of 124 µM.

In data set [2], `N[C@H](C(=O)O)[C@H](OCc1ccccc1)C(=O)O` showed a half-maximal inhibitory concentration (IC50) of 1.3 µM.

In turn, `COc1cc(C(C)OC(=O)[C@@H](N)[C@H](OCc2ccccc2)C(=O)O)c([N+](=O)[O-])cc1OC` (stereo in doubt; 3a) returned a T1/2 in data set [1] of 57.2 min. Also, in data set [7] (mdck), the 50% inhibitory concentration (IC50) was found to be 103 µM.

In data set [1], `COc1cc(C(C)OC(=O)[C@@H](N)[C@H](OCc2ccccc2)C(=O)O)c([N+](=O)[O-])cc1OC` (stereo in doubt; 3b) yielded a half-life of 45.2 min. The half-maximal inhibitory concentration (IC50) in data set [7] (Canis lupus familiaris, MDCK) was found to be 111 µM.
